A short description of experiment [1]: S. cerevisiae growth inhibition in permissive medium (OD615), pilot counter-assay for S. cerevisiae lifespan shortening project, permissive growth control (AID 705;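 active = growth inhibition above 25% in both replicates, a cutoff set 3 SD above the mean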). Particulars: OD615, 24 h, at 10 µM, active compounds read high. The procedure, abridged:
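Test system: Saccharomyces cerevisiae strain carrying genetically modified DeaD replicative-lifespan system; buffer or medium: SC raffinose/galactose permissive medium; dosing: one dose 10 µM, DMSO 0.25% final; times: 24 h exposure, 30 °C; measured by: OD at 615 nm; read-out basis: growth inhibition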

Experiment [2] can be described thus: S. cerevisiae growth inhibition in restrictive medium, OD615, pilot screen, restrictive growth control, yeast lifespan reduction project (AID 706;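 active = growth inhibition above a set limit, 3 SD over mean compound inhibition, in both replicates, cut at about 43% in these data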;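 also: modified DeaD lifespan yeast strain shifted to restrictive glucose medium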). Particulars: OD615, 48 h, at 10 µM, active compounds read high. In a few lines:
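material = engineered S. cerevisiae DeaD strain | buffer or medium = glucose-based CSMM-D restrictive medium | dosing = one concentration, 10 µM final, 0.25% DMSO | schedule = 4 h pre-growth plus 48 h compound exposure, 30 °C | detection = OD615 absorbance reading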

Experiment [3] is described as follows: doxorubicin toxicity protection in MRP-1 cells – H69AR cells, CellTiter-Glo, duplicate, MRP-1 activator project, pilot screen (AID 807).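 Also: compound pretreatment 18-22 h then 72 h combined with doxorubicin; 0% = doxorubicin alone and 100% = vehicle without doxorubicin.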 Particulars: H69AR viability with doxorubicin, CellTiter-Glo luminescence; at 10 µM; active compounds read high.
Experiment [4] is described as follows: viability of HCT116 without oncogenic beta-catenin – human colon tumor cells, pilot screen (AID 823;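 active = cell viability at or below a set limit in both duplicate runs, the limit being the all-compound median minus 4 SD, cut at about 23% in these data, passing the limit was not always enough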;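 also: 0% = wells killed by 20 µM Hyamine and 100% = untreated DMSO cell wells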). Particulars: HCT116 beta-catenin knockout viability, CellTiter-Glo, 60 h; at 10 µM; active compounds read low.
Experiment [5] is described as follows: viability of PTEN-null HCT116 cells – cell-based, HCT116 clonal line, CellTiter-Glo, pilot screen (AID 824;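 active = viability at or below 27.92% in each of two runs, the all-compound median minus 4 SD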;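 also: 0% = 20 µM Hyamine control and 100% = vehicle cell control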). Particulars: HCT116 PTEN-deleted viability, 60 h, at 10 µM, active compounds read low.
Experiment [6] in a line: RAM pathway blockade in budding yeast – dse1pr::URA3 reporter, 5-FOA selection, pilot screen (AID 869;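 active = inhibition over a set limit, the all-compound mean plus 3 SD, in both replicate runs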;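 also: 0% = DMSO wells with no growth and 100% = 10 µM 1-NA-PP1 with full growth; RAM network block rescues cells from 5-FOA so hits raise OD615 growth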). Particulars: S. cerevisiae dse1pr::URA3 5-FOA growth, OD615, 2 d; at 10 µM; active compounds read high; strain carries analog-sensitive mutant Cbk1 kinase.
The nature of experiment [7]: RAM signaling pathway blockade in yeast – S. cerevisiae, Pdr1DBD-CYC8 efflux-inhibited sensitized strain, primary screen (AID 1298;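 active = RAM network inhibition above 8.4% in each of two replicates, 3 SD over the compound average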;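 also: 0% = DMSO untreated cells without growth and 100% = 10 µM 1-NA-PP1 full growth; higher means more yeast growth rescued from 5-FOA killing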). As to conditions: S. cerevisiae cbk1-as DSE1-URA3 strain, 5-FOA growth OD615, 2 d; at 50 µM; active compounds read high.

Consider 15 compounds from PubChem BioAssay.

Unmarked numbers belong to inactive results. Records with an inconclusive call do not appear. The source made the active and inactive calls.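 The calls were made as follows, unless noted: active = viability increase at or above a cutoff of the median across tested compounds plus 3 SD (cut at about 8.5% in these data, passing the limit was not always enough); inconclusive = some gains above the cutoff, reason not given; inactive = the rest.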

Regarding `CCCCN1C(=O)C(O)(CC(=O)c2ccccc2OC)c2ccccc21` (stereo not given), the growth inhibition in experiment [1] is -13.7%; in experiment [2], -5.6%. Further, the viability increase in experiment [3] was -3.31%. The viability in experiment [4] is 79.6%; in experiment [5], 89.5%. In addition, the inhibition in experiment [6] is 1.89%. The RAM network inhibition in experiment [7] is 2.02%.
Turning to `Cc1nn(-c2ccccc2)c2sc(C(=O)OCN3C(=O)c4ccccc4C3=O)cc12`, the growth inhibition in experiment [1] was -8.01%; in experiment [2], -6.25%. Further, the viability increase in experiment [3] was -3.32%. Also, the viability in experiment [4] is 83.6%; in experiment [5], 85.2%. Further, the inhibition in experiment [6] was 2.55%. Moreover, in experiment [7], the RAM network inhibition is 4.24%.
On to `C=CCSc1nnc2nc3c(nn12)c1cc(C)ccc1n3CC=C`, for which the growth inhibition in experiment [1] is 10.7%; in experiment [2], 51.1% (active). Also, the viability increase in experiment [3] is -3.51%. In addition, the viability in experiment [4] was 88%; in experiment [5], 82.6%. Also, the inhibition in experiment [6] was 1.21%. Besides, the RAM network inhibition in experiment [7] was 3.23%.
Regarding `CCN(CC)CCCNC(=O)c1cc(-c2ccc(O)cc2)on1`, the growth inhibition was -14.6% in experiment [1] and 9.75% in experiment [2]. Moreover, the viability increase in experiment [3] is -3.12%. The viability was 99.1% in experiment [4] and 96.1% in experiment [5]. Further, the inhibition in experiment [6] is 1.24%. Also, the RAM network inhibition in experiment [7] was 1.77%.
Turning to `Cn1nnnc1SCC(=O)c1ccco1`, the values for the growth inhibition in experiment [1] and in experiment [2] were -7.91% and -1%, respectively. The viability increase in experiment [3] is -3.23%. The viability in experiment [4] is 103%; in experiment [5] it was 105%. For the same compound, the inhibition in experiment [6] was 1.83%. In addition, in experiment [7], the RAM network inhibition was -0.17%.
As for `CCOc1ccccc1CNC(=O)c1cc2occc2n1C`, the growth inhibition in experiment [1] is 1.53%; in experiment [2], 5.16%. In experiment [3], the viability increase was 1.21%. Also, the viability in experiment [4] was 95.2%; in experiment [5], 87.4%. For the same compound, in experiment [6], the inhibition was 1.74%. In addition, the RAM network inhibition in experiment [7] is 3.98%.
`Cc1ccccc1-c1nc(CN2CCC(C(=O)N3CCN(c4ccccn4)CC3)CC2)c(C)o1`: the growth inhibition in experiment [1] was -7.71%; in experiment [2], -18.8%. The viability increase in experiment [3] is -5.67%. The viability in experiment [4] is 61.6%; in experiment [5] it was 67.7%. Besides, the inhibition in experiment [6] is 1.33%. Also, the RAM network inhibition in experiment [7] was -0.47%.
On to `CCn1cc(C(=O)NCCCN2CCC(C)CC2)c2cc(OC)c(OC)cc2c1=O`, for which the growth inhibition is -7.74% in experiment [1] and 6.7% in experiment [2]. Moreover, the viability increase in experiment [3] is -3.47%. For the same compound, the viability in experiment [4] is 99.3%; in experiment [5] it was 92%. For the same compound, the inhibition in experiment [6] was 1.77%. In addition, in experiment [7], the RAM network inhibition is 1.99%.
Consider `Clc1ccccc1N1CCN(c2ncnc3nc[nH]c23)CC1`, for which the results for the growth inhibition in experiment [1] and in experiment [2] were 7.42% and -4.18%, respectively. Further, the viability increase in experiment [3] is -1.4%. Also, the viability is 95% in experiment [4] and 95.7% in experiment [5]. In experiment [6], the inhibition was 4.08%. In addition, the RAM network inhibition in experiment [7] is 5.77%.
For `Cc1ccnc(N2C(=O)c3ccccc3C2Nc2cccc(C)c2C)c1` (stereo not given), the growth inhibition in experiment [1] is -14%; in experiment [2], -0.8%. Further, in experiment [3], the viability increase was 0.92%. Moreover, the viability in experiment [4] is 92%; in experiment [5], 87.1%. Moreover, the inhibition in experiment [6] is 1.32%. Further, the RAM network inhibition in experiment [7] is 6.56%.
As to `CCc1nnc(NC(=O)C2Cc3ccccc3C(=O)O2)s1` (stereo not given), the growth inhibition in experiment [1] is -13.9%; in experiment [2], -14.9%. Also, the viability increase in experiment [3] is 1.66%. The viability in experiment [4] is 102%; in experiment [5], 104%. In addition, in experiment [6], the inhibition was 1.32%. Further, in experiment [7], the RAM network inhibition was 5.85%.
For `C#CCn1c(=NC(=O)c2cccs2)sc2cccc(OC)c21`, the values for the growth inhibition in experiment [1] and in experiment [2] were -11.2% and -16.3%, respectively. The viability increase in experiment [3] was -3.51%. For the same compound, the viability in experiment [4] was 79.6%; in experiment [5], 73.9%. Moreover, the inhibition in experiment [6] was 3.34%. In experiment [7], the RAM network inhibition is 7.2%.
`O=C(c1cnn2ccccc12)N(Cc1ccco1)C1CCCC1`: the growth inhibition is -12% in experiment [1] and -4.11% in experiment [2]. Besides, in experiment [3], the viability increase was -3.08%. Besides, the viability in experiment [4] was 70%; in experiment [5], 69.8%. Also, the inhibition in experiment [6] is 2.74%. Besides, the RAM network inhibition in experiment [7] is 1.62%.
With `COc1cccc(NC(=O)Nc2nnc(N3CCCCC3C)s2)c1` (stereo not given), the growth inhibition in experiment [1] was -2.52%; in experiment [2], -11.5%. Further, the viability increase in experiment [3] was -4.53%. In addition, the viability was 88.8% in experiment [4] and 97.8% in experiment [5]. Further, the inhibition in experiment [6] was 1.83%. Further, the RAM network inhibition in experiment [7] is 4.22%.
On to `Cc1sc(NC(=O)CCCC(=O)O)c(C#N)c1C`, for which the growth inhibition in experiment [1] is -0.59%; in experiment [2], 16.8%. For the same compound, the viability increase in experiment [3] is -1.9%. Moreover, the viability in experiment [4] was 99.4%; in experiment [5] it was 99%. Also, the inhibition in experiment [6] is 1.27%. In addition, in experiment [7], the RAM network inhibition is 3.31%.
